Screening results (PubChem)
Sampled rows, rich in hits. Any-hit rate of the full collection: about 3.1%.
MEKK2 WT-MEK5 – modulators of MEK5 binding to wildtype MEKK2, primary screen, biochemical, multiplex bead flow cytometry, Alexa488-MEK5; Mitogen-activated protein kinase kinase kinase 2 (Homo sapiens), Q9Y2U5; Alexa488-MEK5 binding to MEKK2 WT; actives lie on both sides; binding response (% of control), % at 10 µM; 1.1% of 290,000 active; AID 1531, 2009; in the data active means binding response below about 67% or above about 130%
PREPL inh – PREPL enzyme inhibitors, primary screen, biochemical, fluorescence polarization; 0.68% of 320,000 active; recombinant PREPL, fluorescence polarization activity-based probe; inhibition, % at 5.96 µM; Prolyl endopeptidase-like (Homo sapiens), Q4J6C6; in the data active means inhibition above about 43%;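 further: 0% = enzyme with DMSO and 100% = wells lacking enzyme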
UBC13 inh – UBC13 polyubiquitin chain formation inhibitors, primary screen, biochemical, TR-FRET, uHTS | Ubiquitin-conjugating enzyme E2 N (Homo sapiens), P61088 | inhibition, % at 20 µM | 0.47% of 330,000 active | AID 485273, 2010; in the data active means inhibition above about 45%, passing the limit was not always enough
MEKK3 PB1 HTS – modulators of MEKK3-MEK5 PB1 binding, primary screen, biochemical, wildtype MEKK3, multiplex bead flow cytometry, Alexa488-MEK5 | bead-based flow cytometry, Alexa488-MEK5 binding to MEKK3; actives lie on both sides; 0 = blocked by unlabeled MEK5, 100 = vehicle | 1.4% of 290,000 active | binding response (% of control), % at 10 µM | Mitogen-activated protein kinase kinase kinase 3 (Homo sapiens), Q99759;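 active means binding response more than 3 SD above or below the average of its plate-row segment, actives on both sides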;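 further: Alexa488 bead fluorescence after subtracting the streptavidin-only scavenger bead signal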
MEKK2mut PB1 HTS – MEK5 binding signal on mutant MEKK2 PB1, primary screen, biochemical, multiplex bead flow cytometry, Alexa488-MEK5 | Alexa488-MEK5 binding to MEKK2 mutant | 0.35% of 290,000 active | percent response, % at 10 µM; in the data active means percent response above about 24%, passing the limit was not always enough
Apaf-1 inh – inhibitors of human Apaf-1 apoptosome, primary screen, biochemical, DEVD-Rh110 fluorescence, uHTS; 0.71% of 330,000 active; reconstituted apoptosome caspase-3 activity; inhibition, % at 20 µM; Apoptotic protease-activating factor 1 (Homo sapiens), O14727; active means inhibition of at least 40% at 20 µM;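 further: plate controls were DMSO wells for no effect and DEVD-CHO caspase inhibitor wells for full effect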
Target sequence (O14727 whole entry, looked up): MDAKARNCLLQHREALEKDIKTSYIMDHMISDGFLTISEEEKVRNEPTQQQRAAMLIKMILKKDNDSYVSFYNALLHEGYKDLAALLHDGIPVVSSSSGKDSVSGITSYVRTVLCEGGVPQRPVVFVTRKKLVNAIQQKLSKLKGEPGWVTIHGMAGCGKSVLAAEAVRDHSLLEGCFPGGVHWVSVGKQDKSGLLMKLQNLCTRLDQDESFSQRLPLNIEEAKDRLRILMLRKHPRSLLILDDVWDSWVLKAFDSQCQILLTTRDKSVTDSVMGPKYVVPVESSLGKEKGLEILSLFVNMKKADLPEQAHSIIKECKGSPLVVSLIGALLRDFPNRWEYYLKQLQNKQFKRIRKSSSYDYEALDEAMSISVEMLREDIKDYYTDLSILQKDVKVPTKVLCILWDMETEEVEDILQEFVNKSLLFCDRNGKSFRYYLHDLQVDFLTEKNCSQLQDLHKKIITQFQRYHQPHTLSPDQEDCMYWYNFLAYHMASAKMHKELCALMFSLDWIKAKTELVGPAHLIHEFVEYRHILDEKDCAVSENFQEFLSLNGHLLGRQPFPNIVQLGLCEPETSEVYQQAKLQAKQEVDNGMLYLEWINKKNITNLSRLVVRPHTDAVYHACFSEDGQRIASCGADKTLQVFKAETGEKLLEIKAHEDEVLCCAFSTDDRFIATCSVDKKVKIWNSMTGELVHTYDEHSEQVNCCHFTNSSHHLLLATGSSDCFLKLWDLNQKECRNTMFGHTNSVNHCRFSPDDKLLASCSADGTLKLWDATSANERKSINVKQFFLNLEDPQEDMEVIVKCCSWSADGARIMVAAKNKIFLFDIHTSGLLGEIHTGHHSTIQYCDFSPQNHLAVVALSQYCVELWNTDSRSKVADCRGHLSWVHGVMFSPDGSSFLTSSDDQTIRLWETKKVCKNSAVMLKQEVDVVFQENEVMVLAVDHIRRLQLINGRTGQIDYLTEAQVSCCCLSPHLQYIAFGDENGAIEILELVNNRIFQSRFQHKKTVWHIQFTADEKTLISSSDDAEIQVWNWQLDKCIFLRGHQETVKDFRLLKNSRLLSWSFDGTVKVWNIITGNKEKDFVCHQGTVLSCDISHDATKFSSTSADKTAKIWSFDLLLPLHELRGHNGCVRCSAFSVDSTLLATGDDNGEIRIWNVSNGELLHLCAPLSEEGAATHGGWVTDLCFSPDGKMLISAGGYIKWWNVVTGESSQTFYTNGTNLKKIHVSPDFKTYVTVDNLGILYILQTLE
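System – cell-free apoptosome with Apaf-1, procaspase-3 and caspase-9 · Buffer or medium – pH 7.5 Hepes buffer with CHAPS, BSA, DTT · Also added – cytochrome c with DEVD-Rh110 · Times – 30 min compound preincubation, 50 min activation, room temperature · Technique – Rh110 fluorescence intensity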
MEKK2wt confirm – modulators of MEK5 binding to wildtype MEKK2, confirmation, biochemical, single concentration, multiplex bead flow cytometry. 2.4% of 5,900 active. binding response (% of control), % at 10 µM. Alexa488-MEK5 binding to MEKK2 WT; actives lie on both sides. shares compounds with MEKK3 PB1 HTS; in the data active means binding response below about 16% or above about 210%; inactive means in between
MEKK2mut-MEK5 – mutant MEKK2 PB1-MEK5 binding signal retest – biochemical, single concentration, multiplex bead flow cytometry, confirmation; shares compounds with MEKK3 PB1 HTS; Alexa488-MEK5 binding to MEKK2 mutant; percent response, % at 10 µM; 2% of 5,900 active; AID 1893, 2009; in the data active means percent response mostly above about 71%, no sharp cut-off; inactive means mostly below about 38%;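 further: higher means compound restores mutant binding toward wildtype level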
MEKK3-MEK5 inh – MEKK3 wild-type PB1 binding to MEK5, inhibitors, confirmation, biochemical, bead multiplex flow cytometry, single concentration, wildtype; shares compounds with MEKK3 PB1 HTS; Alexa488-MEK5 binding to MEKK3; hits give low values; binding response (% of control), % at 10 µM; 1.8% of 5,900 active;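 active means binding response below 72% of control, or above a set upper limit, though filed actives all read lower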;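 further: 100% = DMSO only wells and 0% = binding blocked by excess unlabeled MEK5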
Starred values were filed as active, the others as inactive; / = not tested or not shown; ! = not active in a repeat; [ ] = dose if it differs, or a comment.

SMILES | MEKK2 WT-MEK5 | PREPL inh | UBC13 inh | MEKK3 PB1 HTS | MEKK2mut PB1 HTS | Apaf-1 inh | MEKK2wt confirm | MEKK2mut-MEK5 | MEKK3-MEK5 inh
NC(=O)SC/C(=N\S(=O)(=O)c1ccccc1)Nc1ccccc1 | 101 | 10 | -4 | 102 | 2 | -33 | / | / | /
O=C(COc1ccccc1Cl)NCCNC(=O)c1cccnc1 | 90 | 10 | 2 | 99 | -3 | 4 | / | / | /
CCOc1ccccc1NC(=O)CSc1nc2nc(-c3cccs3)cc(C(F)(F)F)c2c(=O)[nH]1 | 59*[inhibitor] | -12 | -1 | 73*[inhibitor] | -30 | -6 | 94 | -8 | 98
CCCCN(C)C(=O)C1CCN(Cc2cccnc2)CC1 | 118 | 11 | -2 | 112 | 27* | 4 | 96 | -5 | 102
O=C(c1ccc2ccccc2c1)c1c[nH]cc1-c1ccccc1 | 105 | 1 | 10 | 129* | 5 | 15 | 104 | -6 | 103
Cc1ccc(CN2CC(C(=O)N3CCN(S(=O)(=O)c4cc(C)ccc4C)CC3)CC2=O)cc1 (centres undefined) | / | 33 | 1 | / | / | 29 | / | / | /
CCOc1cc(CNCCCN2CCOCC2)cc(Br)c1OCC(=O)Nc1cccc(C(F)(F)F)c1 | 162* | 10 | 35 | 103 | 31* | 5 | 175 | 46 | 110
CC(=O)NCCSc1ccc(S(=O)(=O)N2CCCC2)cn1 | / | 8 | -5 | / | / | -5 | / | / | /
CSc1nc(NCCCN(C)C)c2c3c(sc2n1)CN(C)CC3 | 138* | / | 25 | 100 | 30* | 7 | 120 | 34 | 106
Cc1cc2oc(=O)cc(CSc3nnc(C)n3N)c2cc1C(C)C | 100 | -5 | -1 | 101 | -1 | -17 | / | / | /
CN1CCN(C2=Cc3ccc(Cl)cc3Sc3ccc(F)cc32)CC1 | 150* | 34 | 38 | 114 | 27* | 8 | 169 | 42 | 109
CC(C)C(NC(=O)c1ccco1)C(=O)NCc1ccc(C(=O)O)cc1 (centres undefined) | 98 | 0 | -4 | 101 | -4 | 0 | / | / | /
Cc1cc(C(=O)CSc2ccccc2)cc(C)c1O | 99 | -3 | 5 | 99 | -3 | 3 | / | / | /
O=C(Nc1cccc(-c2cccc(Cl)c2)c1)C1CCN(Cc2ccc(CO)o2)CC1 | 153* | -40 | 25 | 105 | 22 | 34 | 126 | 23 | 109
O=C(Nc1ccc2nc(-c3cccs3)c(-c3cccs3)nc2c1)NC1CC1 | 20*[inhibitor] | 7 | 29 | 68*[inhibitor] | -18 | -8 | 54 | -20 | 95
CCCCCCCCCC[n+]1cccc2c3ccccc3ccc21 | 213* | / | / | 119 | 10 | / | 150 | 22 | 102
Cc1n[nH]c(C)c1CCCCOc1ccccc1[N+](=O)[O-] | 104 | -14 | 4 | 108 | 12 | 13 | / | / | /
COc1ccc(Cc2nc3ccccc3c(=O)n2N)cc1OC | / | 0 | -3 | / | / | 0 | / | / | /
COc1cc2c(C#N)c(N3CCOCC3)nc(N)c2c(N)n1 | 97 | 13 | 9 | 94 | -2 | 5 | / | / | /
CCSC1=NCCN1S(=O)(=O)c1ccc(Cl)cc1 | 100 | 5 | -14 | 109 | -12 | 3 | / | / | /
O=C(O)/C(=C/c1ccco1)NC(=O)c1ccccc1 | 106 | -5 | -2 | 128* | -1 | -2 | 116 | 8 | 107
O=C(NC1CCCCC1)C(c1ccc(Cl)cc1)N1CCC2(CC1)OCCO2 (centres undefined) | 2.0*[inhibitor] | 4 | 4 | 2.0*[inhibitor] | -16 | 8 | 109 | 5 | 107
CCCc1ccc(Oc2cn[nH]c2-c2ccc(O)c(C)c2O)cc1 | 105 | 9 | 11 | 123* | 3 | 9 | 97 | -9 | 96
O=C(C[n+]1cccc(CNC(=O)c2ccc(OC(F)F)cc2)c1)Nc1cc(C(F)(F)F)ccc1Cl | 144* | -48 | 7 | 101 | 25 | -2 | 155 | 18 | 102
Cc1ccc(/C=c2/sc3nnc(-c4ccccc4Cl)n3c2=O)o1 | 94 | -1 | -5 | 102 | 0 | 11 | / | / | /
SMILES | MEKK2 WT-MEK5 | PREPL inh | UBC13 inh | MEKK3 PB1 HTS | MEKK2mut PB1 HTS | Apaf-1 inh | MEKK2wt confirm | MEKK2mut-MEK5 | MEKK3-MEK5 inh
Cc1cc(C)c(OCCCCCNCCO)c(C)c1 | 22*[inhibitor] | -23 | -2 | 12*[inhibitor] | -17 | 0 | 107 | 2 | 103
CN(C)CCn1nnc2c(=O)oc3ccccc3c21 | / | -5 | 4 | 56*[inhibitor] | -32 | -15 | 101 | 1 | 102
O=C(CCSCc1cccc(Cl)c1)NC1CCCC1 | 102 | 3 | -2 | 122 | 0 | -3 | / | / | /
Cc1ccc(Sc2cc(NCCCO)c([N+](=O)[O-])c3nonc23)cc1 | 112 | 0 | -29 | 108 | 3 | 8 | / | / | /
CCOc1ccc(Cn2ccnc2)cc1[N+](=O)[O-] | 106 | -3 | -14 | 129* | 3 | 2 | 105 | 4 | 106
COc1cccc(-c2c(C(=O)N/N=C/c3ccco3)nnn2-c2nonc2N)c1 | 100 | 6 | -4 | 100 | 4 | 5 | / | / | /
CCOC(=O)C1=NN(C(C)=O)C2(CC(=O)N(c3cccc(C)c3)C2=O)C1 (centres undefined) | 104 | -1 | 0 | 139* | 0 | -13 | 105 | -3 | 103
